This note sets out measurements from ChEMBL document CHEMBL4270570 (Eur J Med Chem, 2018).

Bounds are passed on as bounds.

In data set [1] the target is Human immunodeficiency virus type 1 integrase (Human immunodeficiency virus 1, UniProt Q7ZJM1). Put plainly: Inhibition of HIV integrase strand transfer activity using 5'-biotin/3'-Cy5-labeled DNA substrate preincubated for 5 mins followed by substrate addition measured after 30 mins by HTS assay.
The next data set deals with Gag-Pol polyprotein (Human immunodeficiency virus type 1 group M subtype B (isolate HXB2)(HIV-1), UniProt P04585). The data set can be described thus: Inhibition of HIV1 reverse transcriptase polymerase activity using 18 nucleotide DNA primer and 100 nucleotide DNA template after 30 mins. On the set-up: species or system Human immunodeficiency virus 1. The essentials:
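Full-length RT at 20 nM with 40 nM template/primer (18-nt DNA primer on 100-nt DNA template) and 10 µM dNTPs in 50 mM Tris pH 7.8, 50 mM NaCl. Started with 6 mM MgCl2, with 1% DMSO and increasing compound concentrations. Primer extension ran 30 min at 37 °C and was stopped with 100 mM EDTA.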

Data set [2] addresses Human immunodeficiency virus type 1 reverse transcriptase (Human immunodeficiency virus 1, UniProt Q72547). The data set can be described thus: Inhibition of HIV1 reverse transcriptase RNaseH activity using 3'-fluorescein/5'-Dabcyl labeled HTS-1 substrate.
A short description of data set [3]: Cytotoxicity against human P4R5 MAGI cells. In kind it is cell-based. An outline of the steps:
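P4R5 cells express CD4, CXCR4, CCR5 and an HIV LTR-driven β-galactosidase reporter. They were seeded at 4×10^3 cells per well in DMEM/10% FBS with puromycin (1 µg/mL).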

Data set [4] concerns Human immunodeficiency virus 1. Put plainly: Antiviral activity against HIV1 infected in CD4/CXCR4/CCR5 expressing human P4R5 MAGI cells preincubated with cells for 24 hrs followed by viral infection measured after 48 hrs by beta-galactosidase reporter gene assay. In kind it is functional, organism-based.

Human immunodeficiency virus type 1 integrase, sequence (Q7ZJM1 whole entry): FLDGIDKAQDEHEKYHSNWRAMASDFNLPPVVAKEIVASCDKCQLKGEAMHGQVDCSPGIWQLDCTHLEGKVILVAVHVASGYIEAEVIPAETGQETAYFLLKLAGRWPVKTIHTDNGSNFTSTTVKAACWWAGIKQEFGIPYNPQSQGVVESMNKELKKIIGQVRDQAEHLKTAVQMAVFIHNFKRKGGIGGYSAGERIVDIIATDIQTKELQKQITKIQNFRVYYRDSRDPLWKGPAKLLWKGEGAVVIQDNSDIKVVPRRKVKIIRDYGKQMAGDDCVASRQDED

For `COc1ccc(Sc2cc(=O)n(O)c(=O)[nH]2)cc1`, the half-maximal inhibitory concentration (IC50) was 3.6 µM in data set [1], above 10 µM at Gag-Pol polyprotein and 0.012 µM in data set [2]. In data set [3], this compound gave a CC50 above 100 µM. In data set [4], this compound gave an EC50 above 20 µM.
Regarding `O=c1cc(Sc2ccccc2C(F)(F)F)[nH]c(=O)n1O`, the IC50 in data set [1] is 0.88 µM; at Gag-Pol polyprotein, above 10 µM; in data set [2], 0.012 µM. In data set [3], this compound showed a CC50 above 100 µM. Also, the EC50 in data set [4] amounted to 6.6 µM.
As to `O=c1cc(Sc2ccccc2Br)[nH]c(=O)n1O`, the IC50 in data set [1] is 1.1 µM; at Gag-Pol polyprotein it was above 10 µM; in data set [2] it was 0.008 µM. The compound also yielded a CC50 in data set [3] above 100 µM. Further, the EC50 in data set [4] worked out at 6.5 µM.
The like results for `O=c1cc(Sc2ccccc2F)[nH]c(=O)n1O` were, in that order, 0.77 µM, above 10 µM, 0.015 µM, above 100 µM and 4.7 µM.
For the compound `O=c1[nH]c(Sc2ccc(Br)cc2)c(I)c(=O)n1O`, the results for the IC50 (at Gag-Pol polyprotein; in data set [2]) were 0.46 µM and 0.12 µM, respectively.
For `O=c1cc(Sc2cccc(F)c2)[nH]c(=O)n1O`, the IC50 in data set [1] was 0.49 µM; against Gag-Pol polyprotein, above 10 µM; in data set [2], 0.014 µM. The compound also registered a CC50 in data set [3] above 100 µM. The same compound came in with an EC50 in data set [4] of 9.1 µM.
As to `O=c1cc(Sc2ccc(C(F)(F)F)cc2)[nH]c(=O)n1O`, the IC50 is above 10 µM in data set [1], above 10 µM at Gag-Pol polyprotein and 0.031 µM in data set [2]. The same compound came in with a CC50 in data set [3] above 100 µM. In data set [4], this compound registered an EC50 above 20 µM.
Compound `COc1cccc(-c2ccc(Nc3cc(=O)n(O)c(=O)[nH]3)cc2)c1` came in with a CC50 in data set [3] above 25 µM. In data set [4], the EC50 is above 25 µM.
For `O=c1cc(Sc2ccc(Br)cc2)[nH]c(=O)n1O`, the IC50 amounted to 7 µM against Gag-Pol polyprotein and 0.01 µM in data set [2].
As to `O=c1cc(Sc2ccc(F)cc2)[nH]c(=O)n1O`, the IC50 is 6.8 µM in data set [1], above 10 µM on Gag-Pol polyprotein and 0.037 µM in data set [2]. The compound also came in with a CC50 in data set [3] above 100 µM. In data set [4], this compound yielded an EC50 above 20 µM.
For `O=c1cc(Sc2ccccc2)[nH]c(=O)n1O`, the IC50 is 1.1 µM in data set [1], above 10 µM against Gag-Pol polyprotein and 0.016 µM in data set [2]. Also, the CC50 in data set [3] is above 100 µM. Besides, a half-maximal effect in data set [4] (EC50) was put at 11 µM.
Turning to `CCc1ccc(Sc2cc(=O)n(O)c(=O)[nH]2)cc1`, the IC50 in data set [1] is 1.3 µM; against Gag-Pol polyprotein, above 10 µM; in data set [2] it was 0.01 µM. In addition, in data set [3], the CC50 was above 100 µM. In addition, the EC50 in data set [4] was 11 µM.
In the case of `O=c1cc(Sc2ccc(O)cc2)[nH]c(=O)n1O`, the IC50 was 1.6 µM in data set [1], above 10 µM at Gag-Pol polyprotein and 0.011 µM in data set [2]. This compound displayed a CC50 in data set [3] above 100 µM. This compound also gave a 50% effective concentration (EC50) in data set [4] above 20 µM.
Regarding `O=c1cc(Sc2cccc(Br)c2)[nH]c(=O)n1O`, the values for the IC50 (in data set [1]; against Gag-Pol polyprotein; in data set [2]) were 1.2 µM, above 10 µM and 0.011 µM, respectively. The compound further came in with a CC50 in data set [3] above 100 µM. Besides, the EC50 in data set [4] turned out to be 8.2 µM.
In the case of `CCc1ccccc1Sc1cc(=O)n(O)c(=O)[nH]1`, the IC50 in data set [1] was 0.75 µM; at Gag-Pol polyprotein it was above 10 µM; in data set [2] it was 0.01 µM. This compound returned a 50% cytotoxic concentration (CC50) in data set [3] above 100 µM. For the same compound, a half-maximal effect in data set [4] (EC50) was put at 6.2 µM.
Regarding `O=c1[nH]c(Sc2ccc(Br)cc2)c(Br)c(=O)n1O`, the results for the IC50 (at Gag-Pol polyprotein; in data set [2]) were 5 µM and 0.07 µM, respectively.
With `O=c1cc(Sc2ccc(-c3ccccc3)cc2)[nH]c(=O)n1O`, the IC50 stood at 3.2 µM on Gag-Pol polyprotein and 0.09 µM in data set [2].
Consider `O=c1cc(Sc2cccc(C(F)(F)F)c2)[nH]c(=O)n1O`, for which the results for the IC50 (in data set [1]; against Gag-Pol polyprotein; in data set [2]) were 0.88 µM, above 10 µM and 0.013 µM, respectively. Besides, the CC50 in data set [3] was above 100 µM. In data set [4], this compound had an EC50 of 6.2 µM.
Turning to `O=c1cc(Sc2cccc(Cl)c2)[nH]c(=O)n1O`, the IC50 in data set [1] was 0.59 µM; at Gag-Pol polyprotein it was above 10 µM; in data set [2], 0.011 µM. For the same compound, in data set [3], the CC50 was above 100 µM. The half-maximal effective concentration (EC50) in data set [4] is 6.3 µM.

As usually defined, the IC50 is the concentration needed to halve the response being measured. Read a low IC50 as greater potency in that assay. A word on the CC50: it is the concentration giving 50% cytotoxicity. As usually defined, the EC50 is the midpoint of the concentration-response curve. A lower EC50 goes with greater potency.
